From ChEMBL document CHEMBL1142406, “2-Heteroarylimino-5-benzylidene-4-thiazolidinones analogues of 2-thiazolylimino-5-benzylidene-4-thiazolidinones with antimicrobial activity: synthesis and structure-activity relationship” (2008)
≈ marks a conversion by molar mass, not a printed value. Calls of active or inactive are those of the source. The rule behind the calls is not given here.

Assays:
[1] = test system: Bacillus subtilis; experiment: Antimicrobial activity against Bacillus subtilis ATCC 6633 by broth dilution technique; assay type: functional
How it was run: (§1)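 Broth dilution in Mueller Hinton Broth. Compounds are dissolved in DMSO (never above 1% v/v final) and serially diluted. MIC is the lowest concentration giving complete growth inhibition.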

[2] = test system: Staphylococcus aureus; experiment: Antimicrobial activity against Staphylococcus aureus ATCC 25923 by broth dilution technique; assay type: functional; how it was run: as §1
[3] = test system: Haemophilus influenzae; experiment: Antimicrobial activity against Haemophilus influenzae by broth dilution technique; assay type: functional
How it was run: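 Haemophilus Test Medium broth dilution. Compounds in DMSO are added to final dilutions, with DMSO at most 1% v/v. MIC is the lowest concentration completely inhibiting growth.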

[4] = test system: Escherichia coli; experiment: Antimicrobial activity against Escherichia coli SPA27 upto 100 ug/ml by broth dilution technique; assay type: functional, organism-based; how it was run: as §1
[5] = test system: Candida tropicalis; experiment: Antimicrobial activity against Candida tropicalis ATCC 1369 upto 100 ug/ml by broth dilution technique; assay type: functional, organism-based
How it was run: (§2)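 Fungi are tested by Sabouraud Liquid Medium dilution. Compounds are in DMSO, with DMSO at most 1% v/v final. Inoculum is 1×10³ fungi/mL, incubated 48 h at 30 °C. MIC is the lowest concentration completely inhibiting growth. For MFC, 100 µL of clear mixtures is subcultured into 1 mL fresh medium and read after 48 h at 30 °C.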

[6] = test system: Aspergillus niger; experiment: Antimicrobial activity against Aspergillus niger ATCC 6275 upto 100 ug/ml by broth dilution technique; assay type: functional, organism-based; how it was run: as §2
[7] = test system: Saccharomyces cerevisiae; experiment: Antimicrobial activity against Saccharomyces cerevisiae ATCC 9763 upto 100 ug/ml by broth dilution technique; assay type: functional, organism-based; how it was run: as §2
[8] = test system: Priestia megaterium; experiment: Antimicrobial activity against Bacillus megaterium by broth dilution technique; assay type: functional; how it was run: as §1
[9] = test system: Micrococcus luteus; experiment: Antimicrobial activity against Sarcina lutea by broth dilution technique; assay type: functional; how it was run: as §1
[10] = test system: Staphylococcus aureus; experiment: Antimicrobial activity against penicillin-resistant Staphylococcus aureus by broth dilution technique; assay type: functional
How it was run: (§3)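 Broth dilution in Mueller Hinton Broth with compounds predissolved in DMSO (at most 1% v/v). Final concentrations ranged from 100 to 0.0015, and the inoculum was 5.10⁴ bacteria/mL. Plates were incubated at 37 °C for 24 h. MIC was taken as the lowest concentration giving complete growth inhibition.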

[11] = test system: Staphylococcus epidermidis; experiment: Antimicrobial activity against penicillin-resistant Staphylococcus epidermidis by broth dilution technique; assay type: functional; how it was run: as §3
[12] = test system: Staphylococcus haemolyticus; experiment: Antimicrobial activity against Staphylococcus haemolyticus by broth dilution technique; assay type: functional; how it was run: as §1
[13] = test system: Streptococcus agalactiae; experiment: Antimicrobial activity against Streptococcus agalactiae by broth dilution technique; assay type: functional; how it was run: as §1
[14] = test system: Enterococcus faecalis; experiment: Antimicrobial activity against Streptococcus faecalis by broth dilution technique; assay type: functional; how it was run: as §1
[15] = test system: Enterococcus faecium; experiment: Antimicrobial activity against Streptococcus faecium by broth dilution technique; assay type: functional; how it was run: as §1
[16] = test system: Streptococcus pyogenes; experiment: Antimicrobial activity against Streptococcus pyogenes by broth dilution technique; assay type: functional
How it was run: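 Tryptose Phosphate Broth dilution. Compounds are dissolved in DMSO, with DMSO at most 1% v/v final. MIC is taken as the lowest concentration with complete growth inhibition.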

[17] = test system: Bacillus thuringiensis; experiment: Antimicrobial activity against Bacillus thuringiensis var. kurstaki BGSC 4D1 by broth dilution technique; assay type: functional; details: serovar kurstaki; how it was run: as §1
[18] = test system: Staphylococcus epidermidis; experiment: Antimicrobial activity against Staphylococcus epidermidis ATCC 12228 by broth dilution technique

Structure (SMILES)	MIC [1] [µg/mL]	MIC [2] [µg/mL]	MIC [3] [µg/mL]	Activity [4]	Activity [5]	Activity [6]	Activity [7]	MIC [8] [µg/mL]	MIC [9] [µg/mL]	MIC [10] [µg/mL]	MIC [11] [µg/mL]	MIC [12] [µg/mL]	MIC [13] [µg/mL]	MIC [14] [µg/mL]	MIC [15] [µg/mL]	MIC [16] [µg/mL]	MIC [17] [µg/mL]	MIC [18] [µg/mL]
COc1cc(/C=C2\S/C(=N\c3nsc4ccccc34)NC2=O)ccc1O	> 100	> 100	> 100	inactive	inactive	inactive	inactive											
O=C1N/C(=N/c2nsc3ccccc23)S/C1=C\c1ccccc1[N+](=O)[O-]	> 100	3 (≈ 7.84 µM)	1.5 (≈ 3.92 µM)	inactive	inactive	inactive	inactive	> 100	> 100	50 (≈ 131 µM)	> 100	> 100	> 100	100 (≈ 261 µM)	> 100	> 100	3 (≈ 7.84 µM)	> 100
O=C1N/C(=N\c2nc3ccccc3s2)S/C1=C\c1ccccc1[N+](=O)[O-]	> 100	> 100	> 100	inactive	inactive	inactive	inactive											
O=C1N/C(=N/c2nsc3ccccc23)S/C1=C\c1cccc([N+](=O)[O-])c1	> 100	> 100	3 (≈ 7.84 µM)	inactive	inactive	inactive	inactive	0.7 (≈ 1.83 µM)	> 100	> 100	> 100	> 100	> 100	> 100	> 100	> 100	1.5 (≈ 3.92 µM)	> 100
O=C1N/C(=N/c2nsc3ccccc23)S/C1=C\c1ccccc1	> 100	> 100	> 100	inactive	inactive	inactive	inactive											
O=C1N/C(=N/c2nsc3ccccc23)S/C1=C\c1ccccc1Cl	> 100	> 100	> 100	inactive	inactive	inactive	inactive											
O=C1N/C(=N\c2nccs2)S/C1=C\c1cccc(Cl)c1	0.3 (≈ 0.932 µM)	1.5 (≈ 4.66 µM)	0.3 (≈ 0.932 µM)	inactive	inactive	inactive	inactive	0.15 (≈ 0.466 µM)	1.5 (≈ 4.66 µM)	0.7 (≈ 2.18 µM)	1.5 (≈ 4.66 µM)	3 (≈ 9.32 µM)	1.5 (≈ 4.66 µM)	50 (≈ 155 µM)	3 (≈ 9.32 µM)	12 (≈ 37.3 µM)	1.5 (≈ 4.66 µM)	1.5 (≈ 4.66 µM)
O=C1N/C(=N\c2nc3ccccc3s2)S/C1=C\c1cccc(Cl)c1	12 (≈ 32.3 µM)	25 (≈ 67.2 µM)	> 100	inactive	inactive	inactive	inactive	12 (≈ 32.3 µM)	12 (≈ 32.3 µM)	25 (≈ 67.2 µM)	12 (≈ 32.3 µM)	> 100	> 100	> 100	> 100	> 100	6 (≈ 16.1 µM)	6 (≈ 16.1 µM)
O=C1N/C(=N\c2nccs2)S/C1=C\c1ccc([N+](=O)[O-])cc1	1.5 (≈ 4.51 µM)	3 (≈ 9.03 µM)	0.3 (≈ 0.903 µM)	inactive	inactive	inactive	inactive	0.7 (≈ 2.11 µM)	3 (≈ 9.03 µM)	1.5 (≈ 4.51 µM)	6 (≈ 18.1 µM)	6 (≈ 18.1 µM)	1.5 (≈ 4.51 µM)	> 100	> 100	> 100	1.5 (≈ 4.51 µM)	6 (≈ 18.1 µM)
O=C1CS/C(=N\c2nsc3ccccc23)N1	50 (≈ 201 µM)	> 100	3 (≈ 12 µM)	inactive	inactive	inactive	inactive	100 (≈ 401 µM)	> 100	> 100	> 100	> 100	> 100	> 100	> 100	> 100	> 100	> 100
COc1ccc(/C=C2\S/C(=N/c3nccs3)NC2=O)cc1	1.5 (≈ 4.73 µM)	12 (≈ 37.8 µM)	0.3 (≈ 0.945 µM)	inactive	inactive	inactive	inactive	1.5 (≈ 4.73 µM)	6 (≈ 18.9 µM)	3 (≈ 9.45 µM)	12 (≈ 37.8 µM)	12 (≈ 37.8 µM)	3 (≈ 9.45 µM)	> 100	> 100	12 (≈ 37.8 µM)	3 (≈ 9.45 µM)	6 (≈ 18.9 µM)
CC1(C)S[C@@H]2[C@H](NC(=O)[C@H](N)c3ccccc3)C(=O)N2[C@H]1C(=O)O [AMPICILLIN]	0.007 (≈ 0.02 µM)	0.07 (≈ 0.2 µM)	0.07 (≈ 0.2 µM)	inactive	inactive	inactive	inactive	0.07 (≈ 0.2 µM)	0.0015 (≈ 0.00429 µM)	25 (≈ 71.5 µM)	25 (≈ 71.5 µM)	0.03 (≈ 0.0859 µM)	0.03 (≈ 0.0859 µM)	0.7 (≈ 2 µM)	100 (≈ 286 µM)	0.007 (≈ 0.02 µM)	50 (≈ 143 µM)	3 (≈ 8.59 µM)
O=C1N/C(=N\c2nccs2)S/C1=C\c1ccccc1	0.7 (≈ 2.44 µM)	3 (≈ 10.4 µM)	0.7 (≈ 2.44 µM)	inactive	inactive	inactive	inactive	0.7 (≈ 2.44 µM)	3 (≈ 10.4 µM)	25 (≈ 87 µM)	50 (≈ 174 µM)	6 (≈ 20.9 µM)	3 (≈ 10.4 µM)	25 (≈ 87 µM)	25 (≈ 87 µM)	> 100	3 (≈ 10.4 µM)	6 (≈ 20.9 µM)
O=C1N/C(=N/c2nsc3ccccc23)S/C1=C\c1ccc(Cl)cc1	3 (≈ 8.07 µM)	> 100	> 100	inactive	inactive	inactive	inactive	0.7 (≈ 1.88 µM)	> 100	> 100	> 100	> 100	50 (≈ 134 µM)	> 100	> 100	> 100	6 (≈ 16.1 µM)	> 100
O=C1N/C(=N\c2nc3ccccc3s2)S/C1=C\c1ccccc1Cl	12 (≈ 32.3 µM)	12 (≈ 32.3 µM)	> 100	inactive	inactive	inactive	inactive	12 (≈ 32.3 µM)	12 (≈ 32.3 µM)	12 (≈ 32.3 µM)	25 (≈ 67.2 µM)	> 100	> 100	> 100	> 100	25 (≈ 67.2 µM)	12 (≈ 32.3 µM)	12 (≈ 32.3 µM)
O=C1N/C(=N\c2nccs2)S/C1=C\c1ccccc1[N+](=O)[O-]	6 (≈ 18.1 µM)	6 (≈ 18.1 µM)	0.7 (≈ 2.11 µM)	inactive	inactive	inactive	inactive	3 (≈ 9.03 µM)	12 (≈ 36.1 µM)	3 (≈ 9.03 µM)	25 (≈ 75.2 µM)	12 (≈ 36.1 µM)	12 (≈ 36.1 µM)	50 (≈ 150 µM)	25 (≈ 75.2 µM)	25 (≈ 75.2 µM)	6 (≈ 18.1 µM)	12 (≈ 36.1 µM)
COc1ccc(/C=C2\S/C(=N\c3nsc4ccccc34)NC2=O)cc1	> 100	> 100	> 100	inactive	inactive	inactive	inactive											
O=C1CSC(Nc2nccs2)=N1	50 (≈ 251 µM)	> 100	1.5 (≈ 7.53 µM)	inactive	inactive	inactive	inactive											
